This is an account of results in ChEMBL document CHEMBL1124968, “Synthesis and biological activity of new HMG-CoA reductase inhibitors. 2. Derivatives of 7-(1H-pyrrol-3-yl)-substituted-3,5-dihydroxyhept-6(E)-enoic (-heptanoic) acids” (J Med Chem, 1990).

pIC50: −log10 of the molar value.

Broadly, the pIC50 is the negative decadic logarithm of the IC50, by convention in mol/L.

Test [1] addresses T1, 3-hydroxy-3-methylglutaryl-coenzyme A reductase (Rattus norvegicus, UniProt P51639).
T1 sequence (P51639 whole entry): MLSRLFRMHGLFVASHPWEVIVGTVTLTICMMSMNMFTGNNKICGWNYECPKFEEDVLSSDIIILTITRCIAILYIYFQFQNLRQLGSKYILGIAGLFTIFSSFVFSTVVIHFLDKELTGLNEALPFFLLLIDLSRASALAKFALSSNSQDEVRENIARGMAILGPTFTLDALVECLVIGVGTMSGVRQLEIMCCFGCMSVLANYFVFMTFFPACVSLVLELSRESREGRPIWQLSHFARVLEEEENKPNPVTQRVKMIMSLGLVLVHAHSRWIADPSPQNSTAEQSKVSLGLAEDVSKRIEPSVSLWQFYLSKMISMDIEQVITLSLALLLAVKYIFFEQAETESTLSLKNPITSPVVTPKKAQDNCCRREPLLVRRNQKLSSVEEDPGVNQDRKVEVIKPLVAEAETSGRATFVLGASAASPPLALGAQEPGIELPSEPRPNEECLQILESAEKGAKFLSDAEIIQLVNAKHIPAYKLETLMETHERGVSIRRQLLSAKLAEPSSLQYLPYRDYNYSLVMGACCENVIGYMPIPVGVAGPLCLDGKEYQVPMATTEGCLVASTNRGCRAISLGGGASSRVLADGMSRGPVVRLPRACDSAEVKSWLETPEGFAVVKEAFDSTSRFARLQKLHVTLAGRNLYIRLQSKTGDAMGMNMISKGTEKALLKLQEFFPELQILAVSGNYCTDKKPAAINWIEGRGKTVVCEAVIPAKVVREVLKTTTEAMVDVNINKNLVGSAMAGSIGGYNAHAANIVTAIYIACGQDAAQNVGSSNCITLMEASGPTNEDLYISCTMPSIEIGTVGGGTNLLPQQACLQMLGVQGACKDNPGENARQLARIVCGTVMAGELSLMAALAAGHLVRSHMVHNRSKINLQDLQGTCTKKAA
Kind of test: In vitro inhibition of HMG-CoA reductase of rat liver.

Test [2] deals with T2, 3-hydroxy-3-methylglutaryl-coenzyme A reductase (Rattus norvegicus) (UniProt P51639).
T2 sequence (whole entry): T1 sequence (P51639 whole entry)
The test can be described thus: In vitro inhibition of solubilized, partially purified rat liver HMG-CoA reductase relative to mevinolin.

Test [3] relates to Rattus norvegicus. The test can be described thus: Inhibition of hepatic cholesterol de novo synthesis in male rats after po administration; values are per cent of control.
Test [4] has as its target T3, 3-hydroxy-3-methylglutaryl-coenzyme A reductase (Homo sapiens, UniProt P04035).
T3 sequence (P04035 whole entry): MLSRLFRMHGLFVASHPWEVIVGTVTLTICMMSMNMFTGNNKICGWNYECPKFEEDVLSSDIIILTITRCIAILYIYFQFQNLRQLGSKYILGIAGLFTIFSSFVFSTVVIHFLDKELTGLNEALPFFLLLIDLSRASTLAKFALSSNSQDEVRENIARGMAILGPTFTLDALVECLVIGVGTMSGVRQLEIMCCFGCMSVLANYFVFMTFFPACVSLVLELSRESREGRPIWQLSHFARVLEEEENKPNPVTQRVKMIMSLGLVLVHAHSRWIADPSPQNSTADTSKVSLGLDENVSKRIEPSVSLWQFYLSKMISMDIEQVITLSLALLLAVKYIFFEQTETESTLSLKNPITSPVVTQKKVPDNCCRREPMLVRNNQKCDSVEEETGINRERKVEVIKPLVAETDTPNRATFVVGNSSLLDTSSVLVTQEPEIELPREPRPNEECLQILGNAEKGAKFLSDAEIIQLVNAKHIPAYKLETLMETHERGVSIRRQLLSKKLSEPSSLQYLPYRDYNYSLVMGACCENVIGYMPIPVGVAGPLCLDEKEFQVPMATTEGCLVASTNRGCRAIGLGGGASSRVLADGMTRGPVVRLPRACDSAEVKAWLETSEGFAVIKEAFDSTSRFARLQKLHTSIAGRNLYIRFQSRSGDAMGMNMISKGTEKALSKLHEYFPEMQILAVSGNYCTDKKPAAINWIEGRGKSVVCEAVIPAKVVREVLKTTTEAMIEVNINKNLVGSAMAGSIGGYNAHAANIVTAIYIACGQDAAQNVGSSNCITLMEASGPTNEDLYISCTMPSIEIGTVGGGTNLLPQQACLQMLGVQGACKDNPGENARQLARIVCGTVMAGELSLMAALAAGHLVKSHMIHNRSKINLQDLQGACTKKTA
Kind of test: Inhibition of cellular HMG-CoA reductase in cultures of hepatic cells (HEP G2, a human hepatoma cell line). Type of test: cell-based. A digest of the protocol:
(§1)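 HEP G2 human hepatoma cells in culture; cellular HMG-CoA reductase inhibition read as reduced incorporation of sodium [14C]acetate into cholesterol; IC50 values varied somewhat between cell batches. Assay system as in the preceding paper.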

In test [5] the target is T4, 3-hydroxy-3-methylglutaryl-coenzyme A reductase (Homo sapiens) (UniProt P04035).
T4 sequence (whole entry): T3 sequence (P04035 whole entry)
Kind of test: Inhibition of cellular HMG-CoA reductase in cultures of hepatic cells (HEP G2, a human hepatoma cell line) relative to mevinolin. Type of test: cell-based. A digest of the protocol: as §1

In test [6] the test system is Rattus norvegicus. Kind of test: Inhibition of hepatic cholesterol de novo synthesis in male rats after po administration,; values are per cent of control.
The subject of test [7] is Canis familiaris. The test can be described thus: Percent decrease in plasma LDL-cholesterol in dog was determined after oral administration of a dose of 10 mg/kg for 19 days. It is filed as functional, Canis lupus familiaris. Also on record: scale not given: the % may be the effect or the level left. A digest of the protocol: (§2)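 Normally fed male beagle dogs (n = 4) given drug orally each day (20 mg/kg for 14 days or 10 mg/kg for 19 days); plasma LDL- and HDL-cholesterol followed as percent change.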

In test [8] the test system is Canis familiaris. The test can be described thus: Percent increase in plasma HDL-cholesterol in dog was determined after oral administration of a dose of 10 mg/kg for 19 days. Type of test: functional, Canis lupus familiaris. The essentials:
as §2

The test system of test [9] is Oryctolagus cuniculus. Kind of test: Percent decrease in total plasma cholesterol in rabbit was determined after oral administration of a dose of 10 mg/kg for 6 days. It is filed as functional. The arrangement: scale not given: the % may be the effect or the level left. The essentials:
(§3)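 Normally fed normolipemic rabbits given oral doses repeatedly (20 mg/kg for 10 days, n = 6; 10 mg/kg for 6 days, n = 4); total plasma cholesterol decrease expressed as percent.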

Test [10] concerns Rattus norvegicus. Kind of test: Inhibition of hepatic cholesterol de novo synthesis in male rats after po administration, relative to mevinolin. It is filed as functional. A digest of the protocol: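 Male rats dosed orally. […] Dose 5 mg/kg bw for lactone form, optically pure; 10 mg/kg bw for racemic sodium salts. Potency expressed against optically pure mevinolin tested under the same conditions.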

Test [11] concerns Canis familiaris. Kind of test: Percent decrease in plasma LDL-cholesterol in dog was determined after oral administration of a dose of 20 mg/kg for 14 days. It is filed as functional, Canis lupus familiaris. Also on record: scale not given: the % may be the effect or the level left. A digest of the protocol:
as §2

Test [12] deals with Canis familiaris. The test can be described thus: Percent increase in plasma HDL-cholesterol in dog was determined after oral administration of a dose of 20 mg/kg for 14 days. Type of test: functional, Canis lupus familiaris. A digest of the protocol: as §2
The subject of test [13] is Oryctolagus cuniculus. The test can be described thus: Percent decrease in total plasma cholesterol in rabbit was determined after oral administration of a dose of 20 mg/kg for 10 days. Type of test: functional. The arrangement: scale not given: the % may be the effect or the level left. A digest of the protocol:
as §3

For the compound `CC(C)c1c(CC[C@@H](O)C[C@@H](O)CC(=O)O)c(-c2ccc(F)cc2)cn1C(C)C` [listing 1 of 2 here], the pIC50 in [1] was 8.05.
Still for that read-out and setting: in the case of `Cc1c(-c2ccc(F)cc2)c(CC[C@@H](O)C[C@@H](O)CC(=O)O)c(C(C)C)n1-c1ccccc1` [listing 1 of 2 here] it was 8.60.
In the case of `CC(C)c1c(CC[C@@H](O)C[C@@H](O)CC(=O)O)c(-c2ccc(F)cc2)cn1-c1ccccc1`, in test [1], the pIC50 is 8.52. The compound further came in with a Relative potency in [2] of 257.
On to `CC(C)c1c(CC[C@@H](O)C[C@@H](O)CC(=O)O)c(-c2ccc(F)cc2)cn1C(C)C` [listing 2 of 2 here], for which the Relative potency in [2] came out at 85.
In [2], `Cc1c(-c2ccc(F)cc2)c(CC[C@@H](O)C[C@@H](O)CC(=O)O)c(C(C)C)n1-c1ccccc1` (racemic) [listing 1 of 2 here] displayed a Relative potency of 149.
Take `CC(C)c1c(/C=C/[C@@H](O)C[C@@H](O)CC(=O)[O-])c(-c2ccc(F)cc2)cn1-c1ccccc1.[Na+]`: the “level, % of control” value in the test with Rattus norvegicus [3] came to 5.5%.
Turning to `Cc1c(CC[C@@H](O)C[C@@H](O)CC(=O)O)c(-c2ccc(F)cc2)cn1C(C)C`, the pIC50 was 6.57 in test [4] and 7.00 in [1]. The values for the Relative potency in test [5] and in [2] were 19 and 9, respectively.
In the case of `CC[C@H](C)C(=O)O[C@H]1C[C@@H](C)C=C2C=C[C@H](C)[C@H](CC[C@@H]3C[C@@H](O)CC(=O)O3)[C@H]21` [LOVASTATIN], in the test with Rattus norvegicus [6], the “level, % of control” value was 14%. For the same compound, the results for the Activity with Canis familiaris [7], with Canis familiaris [8] and in the test on Oryctolagus cuniculus [9] were -18%, 2% and 25%, respectively.
Turning to `CC(C)c1c(CC[C@@H](O)C[C@@H](O)CC(=O)[O-])c(-c2ccc(F)cc2)cn1C1CCCCC1.[Na+]`, the “level, % of control” value with Rattus norvegicus [3] was found to be 6%.
For `CC(C)c1c(/C=C/[C@H](O)C[C@@H](O)CC(=O)O)c(-c2ccc(F)cc2)cn1C1CCCCC1`, the figures for the negative logarithm of the IC50 (pIC50) in test [4] and in test [1] were 6.97 and 7.16, respectively. For the same compound, the Relative potency in test [5] is 47; in test [2], 12.
`CC(C)c1c(CC[C@@H](O)C[C@@H](O)CC(=O)[O-])c(-c2ccc(F)cc2)cn1C(C)C.[Na+]` (racemic): the pIC50 in [4] is 8.70; in [1] it was 7.74. This compound came in with a Relative potency with Rattus norvegicus [10] of 156. Moreover, the “level, % of control” value in the test with Rattus norvegicus [3] came to 9%. In the test on Oryctolagus cuniculus [9], the Activity was determined as 42%.
`Cc1c(/C=C/[C@@H](O)C[C@@H](O)CC(=O)O)c(-c2ccc(F)cc2)c(C)n1-c1ccccc1`: the results for the negative logarithm of the IC50 (pIC50) in [4] and in test [1] were 5.30 and 6.60, respectively. The figures for the Relative potency in test [5] and in test [2] were 1 and 3, respectively.
For the compound `Cc1c(-c2ccc(F)cc2)c(CC[C@@H](O)C[C@@H](O)CC(=O)O)c(C(C)C)n1-c1ccccc1` (racemic) [listing 2 of 2 here], the pIC50 in test [1] was 8.30.
`Cc1c(-c2ccc(F)cc2)c(CC[C@@H](O)C[C@@H](O)CC(=O)O)c(C(C)C)n1-c1ccccc1` [listing 2 of 2 here] yielded a Relative potency in test [2] of 300.
On to `CC(C)c1c(CC[C@@H](O)C[C@@H](O)CC(=O)O)c(-c2ccc(F)cc2)cn1C(C)C` (racemic), for which the Relative potency in [5] came to 2500; in [2], 42.
In the case of `CC(C)c1c(CCC(O)CC(O)CC(=O)[O-])c(-c2ccc(F)cc2)cn1-c1ccccc1.[Na+]` (racemic), the pIC50 in test [4] is > 8.00; in test [1], 8.22. The Activity in the test on Canis familiaris [11] is recorded as 48%; in the test on Canis familiaris [12], 14%; with Oryctolagus cuniculus [13] it was 34%. The Relative potency in [5] is > 500; in the test with Rattus norvegicus [10] it was 250; in test [2], 128. In the test with Rattus norvegicus [3], the “level, % of control” value is listed as 5.6%.
Consider `Cc1c(/C=C/[C@@H](O)C[C@@H](O)CC(=O)O)c(-c2ccc(F)cc2)cn1C(C)C`, for which the pIC50 was 5.22 in test [4] and 6.48 in test [1]. The Relative potency in test [5] turned out to be 1; in test [2], 2.
For `Cc1c(CC[C@@H](O)C[C@@H](O)CC(=O)O)c(-c2ccc(F)cc2)c(C)n1-c1ccccc1`, in that order: 6.24, 7.15, 9 and 11.
